# Experimental data: ChEMBL document CHEMBL4689842, “EUbOPEN Chemogenomics Library wave 1” (2021)
# Test system: Fibroblast
# Assay: Multiplex assay against human fibroblast
# Type: toxicity, cell-based
# Summary of the method: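 On a CQ1 microscope at 37°C and 5% CO2, live cells were imaged after compound addition. They had been stained at seeding with Hoechst33342, BioTracker Green Microtubule Cytoskeleton Dye, MitoTracker Red and Annexin V Alexa Fluor 680. CellPathfinder machine-learning gating assigned cells to Hoechst high-intensity objects or normal cells, normal cells to healthy, pyknosed or fragmented nuclei, and pyknosed cells to mitotic or apoptotic. Tubulin, mitochondrial-mass and membrane-permeability phenotypes are per cents of healthy-nucleus cells.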
# [1] = 12 h, 1 µM, compound concentration 1 uM, replicate 1
# [2] = 12 h, 1 µM, compound concentration 1 uM, replicate 2
# [3] = 12 h, 10 µM, compound concentration 10 uM, replicate 1
# [4] = 12 h, 10 µM, compound concentration 10 uM, replicate 2
# [5] = 24 h, 1 µM, compound concentration 1 uM, replicate 1
# [6] = 24 h, 1 µM, compound concentration 1 uM, replicate 2
# [7] = 24 h, 10 µM, compound concentration 10 uM, replicate 1
# [8] = 24 h, 10 µM, compound concentration 10 uM, replicate 2
# [9] = 48 h, 1 µM, compound concentration 1 uM, replicate 1
# [10] = 48 h, 1 µM, compound concentration 1 uM, replicate 2
# [11] = 48 h, 10 µM, compound concentration 10 uM, replicate 1
# [12] = 48 h, 10 µM, compound concentration 10 uM, replicate 2
smiles,measurement,setting,value
CCCSc1nc(N[C@@H]2C[C@H]2c2ccc(F)c(F)c2)c2nnn([C@@H]3C[C@H](OCCO)[C@@H](O)[C@H]3O)c2n1 [TICAGRELOR],Population Apoptotic (%),[1],55%
same,Population Fragmented Nuclei (%),[1],17%
same,Population Healthy Nuclei (%),[1],48%
same,Population Hoechst High Intensity Objects (%),[1],9%
same,Population Membrane Permeable-Phenotype (%),[1],21%
same,Population Mitochondria Different-Phenotype (%),[1],5%
same,Population Mitotic Cells (%),[1],44%
same,Population Normal (%),[1],90%
same,Population Pyknosed Nuclei (%),[1],33%
same,Population Tubulin-Different-Phenotype (%),[1],46%
same,Total Cell Count,[1],179
same,Population Apoptotic (%),[2],66%
same,Population Fragmented Nuclei (%),[2],1%
same,Population Healthy Nuclei (%),[2],93%
same,Population Hoechst High Intensity Objects (%),[2],5%
same,Population Membrane Permeable-Phenotype (%),[2],5%
same,Population Mitochondria Different-Phenotype (%),[2],18%
same,Population Mitotic Cells (%),[2],33%
same,Population Normal (%),[2],94%
same,Population Pyknosed Nuclei (%),[2],4%
same,Population Tubulin-Different-Phenotype (%),[2],13%
same,Total Cell Count,[2],82
same,Population Apoptotic (%),[3],56%
same,Population Fragmented Nuclei (%),[3],29%
same,Population Healthy Nuclei (%),[3],27%
same,Population Hoechst High Intensity Objects (%),[3],12%
same,Population Membrane Permeable-Phenotype (%),[3],12%
same,Population Mitochondria Different-Phenotype (%),[3],78%
same,Population Mitotic Cells (%),[3],43%
same,Population Normal (%),[3],87%
same,Population Pyknosed Nuclei (%),[3],43%
same,Population Tubulin-Different-Phenotype (%),[3],90%
same,Total Cell Count,[3],139
same,Population Apoptotic (%),[4],75%
same,Population Fragmented Nuclei (%),[4],7%
same,Population Healthy Nuclei (%),[4],79%
same,Population Hoechst High Intensity Objects (%),[4],11%
same,Population Membrane Permeable-Phenotype (%),[4],43%
same,Population Mitochondria Different-Phenotype (%),[4],98%
same,Population Mitotic Cells (%),[4],25%
same,Population Normal (%),[4],88%
same,Population Pyknosed Nuclei (%),[4],12%
same,Population Tubulin-Different-Phenotype (%),[4],96%
same,Total Cell Count,[4],67
same,Population Apoptotic (%),[5],43%
same,Population Fragmented Nuclei (%),[5],18%
same,Population Healthy Nuclei (%),[5],62%
same,Population Hoechst High Intensity Objects (%),[5],9%
same,Population Membrane Permeable-Phenotype (%),[5],26%
same,Population Mitochondria Different-Phenotype (%),[5],12%
same,Population Mitotic Cells (%),[5],56%
same,Population Normal (%),[5],90%
same,Population Pyknosed Nuclei (%),[5],19%
same,Population Tubulin-Different-Phenotype (%),[5],50%
same,Total Cell Count,[5],172
same,Population Apoptotic (%),[6],57%
same,Population Fragmented Nuclei (%),[6],3%
same,Population Healthy Nuclei (%),[6],87%
same,Population Hoechst High Intensity Objects (%),[6],2%
same,Population Membrane Permeable-Phenotype (%),[6],4%
same,Population Mitochondria Different-Phenotype (%),[6],20%
same,Population Mitotic Cells (%),[6],42%
same,Population Normal (%),[6],97%
same,Population Pyknosed Nuclei (%),[6],8%
same,Population Tubulin-Different-Phenotype (%),[6],11%
same,Total Cell Count,[6],81
same,Population Apoptotic (%),[7],55%
same,Population Fragmented Nuclei (%),[7],27%
same,Population Healthy Nuclei (%),[7],33%
same,Population Hoechst High Intensity Objects (%),[7],16%
same,Population Membrane Permeable-Phenotype (%),[7],18%
same,Population Mitochondria Different-Phenotype (%),[7],67%
same,Population Mitotic Cells (%),[7],44%
same,Population Normal (%),[7],83%
same,Population Pyknosed Nuclei (%),[7],38%
same,Population Tubulin-Different-Phenotype (%),[7],94%
same,Total Cell Count,[7],133
same,Population Apoptotic (%),[8],83%
same,Population Fragmented Nuclei (%),[8],7%
same,Population Healthy Nuclei (%),[8],73%
same,Population Hoechst High Intensity Objects (%),[8],8%
same,Population Membrane Permeable-Phenotype (%),[8],65%
same,Population Mitochondria Different-Phenotype (%),[8],97%
same,Population Mitotic Cells (%),[8],16%
same,Population Normal (%),[8],91%
same,Population Pyknosed Nuclei (%),[8],19%
same,Population Tubulin-Different-Phenotype (%),[8],97%
same,Total Cell Count,[8],80
same,Population Apoptotic (%),[9],44%
same,Population Fragmented Nuclei (%),[9],25%
same,Population Healthy Nuclei (%),[9],55%
same,Population Hoechst High Intensity Objects (%),[9],9%
same,Population Membrane Permeable-Phenotype (%),[9],16%
same,Population Mitochondria Different-Phenotype (%),[9],5%
same,Population Mitotic Cells (%),[9],55%
same,Population Normal (%),[9],90%
same,Population Pyknosed Nuclei (%),[9],19%
same,Population Tubulin-Different-Phenotype (%),[9],36%
same,Total Cell Count,[9],167
same,Population Apoptotic (%),[10],66%
same,Population Fragmented Nuclei (%),[10],27%
same,Population Healthy Nuclei (%),[10],68%
same,Population Hoechst High Intensity Objects (%),[10],10%
same,Population Membrane Permeable-Phenotype (%),[10],18%
same,Population Mitochondria Different-Phenotype (%),[10],3%
same,Population Mitotic Cells (%),[10],33%
same,Population Normal (%),[10],89%
same,Population Pyknosed Nuclei (%),[10],3%
same,Population Tubulin-Different-Phenotype (%),[10],57%
same,Total Cell Count,[10],88
same,Population Apoptotic (%),[11],69%
same,Population Fragmented Nuclei (%),[11],50%
same,Population Healthy Nuclei (%),[11],31%
same,Population Hoechst High Intensity Objects (%),[11],20%
same,Population Membrane Permeable-Phenotype (%),[11],22%
same,Population Mitochondria Different-Phenotype (%),[11],62%
same,Population Mitotic Cells (%),[11],30%
same,Population Normal (%),[11],79%
same,Population Pyknosed Nuclei (%),[11],18%
same,Population Tubulin-Different-Phenotype (%),[11],90%
same,Total Cell Count,[11],159
same,Population Apoptotic (%),[12],75%
same,Population Fragmented Nuclei (%),[12],32%
same,Population Healthy Nuclei (%),[12],61%
same,Population Hoechst High Intensity Objects (%),[12],5%
same,Population Membrane Permeable-Phenotype (%),[12],2%
same,Population Mitochondria Different-Phenotype (%),[12],84%
same,Population Mitotic Cells (%),[12],25%
same,Population Normal (%),[12],94%
same,Population Pyknosed Nuclei (%),[12],6%
same,Population Tubulin-Different-Phenotype (%),[12],92%
same,Total Cell Count,[12],135
C=CC(=O)Nc1cccc(Oc2nc(Nc3ccc(N4CCN(C)CC4)cc3OC)ncc2Cl)c1,Population Fragmented Nuclei (%),[1],28%
same,Population Healthy Nuclei (%),[1],65%
same,Population Hoechst High Intensity Objects (%),[1],24%
same,Population Mitochondria Different-Phenotype (%),[1],14%
same,Population Normal (%),[1],75%
same,Population Pyknosed Nuclei (%),[1],6%
same,Population Tubulin-Different-Phenotype (%),[1],45%
same,Total Cell Count,[1],324
same,Population Apoptotic (%),[2],60%
same,Population Fragmented Nuclei (%),[2],44%
same,Population Healthy Nuclei (%),[2],48%
same,Population Hoechst High Intensity Objects (%),[2],23%
same,Population Membrane Permeable-Phenotype (%),[2],5%
same,Population Mitochondria Different-Phenotype (%),[2],26%
same,Population Mitotic Cells (%),[2],40%
same,Population Normal (%),[2],76%
same,Population Pyknosed Nuclei (%),[2],7%
same,Population Tubulin-Different-Phenotype (%),[2],64%
same,Total Cell Count,[2],92
same,Population Apoptotic (%),[3],62%
same,Population Fragmented Nuclei (%),[3],39%
same,Population Healthy Nuclei (%),[3],42%
same,Population Hoechst High Intensity Objects (%),[3],15%
same,Population Membrane Permeable-Phenotype (%),[3],7%
same,Population Mitochondria Different-Phenotype (%),[3],2%
same,Population Mitotic Cells (%),[3],37%
same,Population Normal (%),[3],84%
same,Population Pyknosed Nuclei (%),[3],18%
same,Population Tubulin-Different-Phenotype (%),[3],10%
same,Total Cell Count,[3],237
same,Population Apoptotic (%),[4],20%
same,Population Fragmented Nuclei (%),[4],57%
same,Population Healthy Nuclei (%),[4],34%
same,Population Hoechst High Intensity Objects (%),[4],36%
same,Population Membrane Permeable-Phenotype (%),[4],18%
same,Population Mitochondria Different-Phenotype (%),[4],4%
same,Population Mitotic Cells (%),[4],80%
same,Population Normal (%),[4],64%
same,Population Pyknosed Nuclei (%),[4],7%
same,Population Tubulin-Different-Phenotype (%),[4],18%
same,Total Cell Count,[4],100
same,Population Apoptotic (%),[5],61%
same,Population Fragmented Nuclei (%),[5],29%
same,Population Healthy Nuclei (%),[5],60%
same,Population Hoechst High Intensity Objects (%),[5],47%
same,Population Membrane Permeable-Phenotype (%),[5],1%
same,Population Mitochondria Different-Phenotype (%),[5],26%
same,Population Mitotic Cells (%),[5],38%
same,Population Normal (%),[5],52%
same,Population Pyknosed Nuclei (%),[5],9%
same,Population Tubulin-Different-Phenotype (%),[5],38%
same,Total Cell Count,[5],265
same,Population Apoptotic (%),[6],66%
same,Population Fragmented Nuclei (%),[6],31%
same,Population Healthy Nuclei (%),[6],56%
same,Population Hoechst High Intensity Objects (%),[6],37%
same,Population Membrane Permeable-Phenotype (%),[6],7%
same,Population Mitochondria Different-Phenotype (%),[6],48%
same,Population Mitotic Cells (%),[6],33%
same,Population Normal (%),[6],62%
same,Population Pyknosed Nuclei (%),[6],12%
same,Population Tubulin-Different-Phenotype (%),[6],70%
same,Total Cell Count,[6],77
same,Population Apoptotic (%),[7],70%
same,Population Fragmented Nuclei (%),[7],33%
same,Population Healthy Nuclei (%),[7],50%
same,Population Hoechst High Intensity Objects (%),[7],19%
same,Population Membrane Permeable-Phenotype (%),[7],3%
same,Population Mitochondria Different-Phenotype (%),[7],4%
same,Population Mitotic Cells (%),[7],30%
same,Population Normal (%),[7],80%
same,Population Pyknosed Nuclei (%),[7],16%
same,Population Tubulin-Different-Phenotype (%),[7],10%
same,Total Cell Count,[7],231
same,Population Apoptotic (%),[8],0%
same,Population Fragmented Nuclei (%),[8],61%
same,Population Healthy Nuclei (%),[8],35%
same,Population Hoechst High Intensity Objects (%),[8],29%
same,Population Membrane Permeable-Phenotype (%),[8],4%
same,Population Mitochondria Different-Phenotype (%),[8],9%
same,Population Mitotic Cells (%),[8],100%
same,Population Normal (%),[8],70%
same,Population Pyknosed Nuclei (%),[8],3%
same,Population Tubulin-Different-Phenotype (%),[8],14%
same,Total Cell Count,[8],85
